pIC50: −log10 of the molar value. ≈ marks a conversion by molar mass, not a printed value.
Columns and labels:
Staphylococcus aureus [1] = assay: Antibacterial activity against Staphylococcus aureus 4220 after 24 hrs by two-fold serial dilution method; type: functional; conditions: RN4220, 24 h
Summary of the method: (§1)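 Broth microdilution MIC. Bacteria were grown to mid-log phase in Mueller-Hinton broth, diluted 1000-fold, and inoculated at 10^5 CFU/mL. Compounds in DMSO (final ≤0.05%) were tested as two-fold serial dilutions from 64 to 0.25. Plates were incubated 24 h at 37 °C and growth read as absorbance at 650 nm. MIC = concentration completely inhibiting growth. Experiments were run three times.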

Staphylococcus aureus [2] = assay: Antibacterial activity against quinolone-resistant Staphylococcus aureus isolate CCARM 3505 after 24 hrs by two-fold serial dilution method; type: functional; conditions: isolate CCARM 3505, 24 h; summary of the method: as §1
Staphylococcus aureus [3] = assay: Antibacterial activity against methicillin-resistant Staphylococcus aureus isolate CCARM 3167 after 24 hrs by two-fold serial dilution method; type: functional; conditions: isolate CCARM 3167, 24 h
Streptococcus mutans = assay: Antibacterial activity against Streptococcus mutans 3289 after 24 hrs by two-fold serial dilution method; type: functional; conditions: Streptococcus mutans, 3289, 24 h
Candida albicans = assay: Antifungal activity against Candida albicans 7535 after 24 hrs by two-fold serial dilution method; type: functional; conditions: Candida albicans, 7535, 24 h
Escherichia coli [4] = assay: Antibacterial activity against Escherichia coli 1924 after 24 hrs by two-fold serial dilution method; type: functional; conditions: Escherichia coli, 1924, 24 h
Summary of the method: (§2)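 Bacteria grown to mid-log phase in Mueller-Hinton broth, diluted 1000-fold, and inoculated at 10^5 CFU/mL. Compounds were dissolved in DMSO (final ≤0.05%) and two-fold serially diluted. MIC was the lowest concentration giving complete growth inhibition after 24 h at 37 °C, with growth read as absorbance at 650 nm. Each experiment was run three times.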

Pseudomonas aeruginosa = assay: Antibacterial activity against Pseudomonas aeruginosa 2742 after 24 hrs by two-fold serial dilution method; type: functional; conditions: Pseudomonas aeruginosa, 2742, 24 h; summary of the method: as §2
Salmonella typhimurium = assay: Antibacterial activity against Salmonella typhimurium 2421 after 24 hrs by two-fold serial dilution method; type: functional, Salmonella enterica subsp. enterica serovar Typhimurium; conditions: Salmonella enterica, 2421, 24 h; summary of the method: as §2
L02 = assay: Cytotoxicity against human L02 cells assessed as growth inhibition after 24 hrs by MTT assay; type: cell-based; conditions: L02, 24 h
Staphylococcus aureus [5] = assay: Potency index, ratio of moxifloxacin MIC to compound MIC for quinolone-resistant Staphylococcus aureus isolate CCARM 3505; type: functional
Staphylococcus aureus [6] = assay: Potency index, ratio of gatifloxacin MIC to compound MIC for quinolone-resistant Staphylococcus aureus isolate CCARM 3505; type: functional
Escherichia coli [7] = assay: Potency index, ratio of moxifloxacin MIC to compound MIC for Escherichia coli 1924; type: functional
Escherichia coli [8] = assay: Potency index, ratio of gatifloxacin MIC to compound MIC for Escherichia coli 1924; type: functional
[9] = target: Dihydrofolate reductase (Staphylococcus aureus) (UniProt P0A017); assay: Inhibition of Staphylococcus aureus DHFR at 10 uM after 1.5 hrs by ELISA relative to control; conditions: Staphylococcus aureus subsp. aureus RN4220
Dihydrofolate reductase (Staphylococcus aureus), sequence (P0A017 2-159 limits assumed): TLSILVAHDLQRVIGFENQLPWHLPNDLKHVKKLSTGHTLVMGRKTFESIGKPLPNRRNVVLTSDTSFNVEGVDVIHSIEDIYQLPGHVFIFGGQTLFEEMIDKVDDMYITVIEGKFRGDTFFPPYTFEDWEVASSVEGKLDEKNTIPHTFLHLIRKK

| SMILES | MIC (Staphylococcus aureus [1]) | MIC (Staphylococcus aureus [2]) [µg/mL] | MIC (Staphylococcus aureus [3]) | MIC (Streptococcus mutans) [µg/mL] | MIC (Candida albicans) [µg/mL] | MIC (Escherichia coli [4]) [µg/mL] | MIC (Pseudomonas aeruginosa) [µg/mL] | MIC (Salmonella typhimurium) [µg/mL] | pIC50 (L02) | Ratio (Staphylococcus aureus [5]) | Ratio (Staphylococcus aureus [6]) | Ratio (Escherichia coli [7]) | Ratio (Escherichia coli [8]) | inhibition [9] [%] |
| --- | --- | --- | --- | --- | --- | --- | --- | --- | --- | --- | --- | --- | --- | --- |
| COc1cccc(C(=O)/C=C/c2ccc(C3N=C(N)NC(N(C)C)=N3)cc2)c1 (stereo unspecified) | 32 µg/mL | 16 (≈ 42.4 µM) | 16 µg/mL | 16 (≈ 42.4 µM) | 16 (≈ 42.4 µM) | 16 (≈ 42.4 µM) | > 64 | > 64 |  |  |  |  |  |  |
| CN(C)C1=NC(c2ccc3cc(OCc4cccc(Cl)c4)ccc3c2)N=C(N)N1 (stereo unspecified) | 2 µg/mL | 1 (≈ 2.45 µM) | 1 µg/mL | 2 (≈ 4.9 µM) | 1 (≈ 2.45 µM) | 1 (≈ 2.45 µM) | 64 (≈ 157 µM) | 64 (≈ 157 µM) |  |  |  |  |  |  |
| Cc1ccc(COc2ccc(C3N=C(N)NC(N(C)C)=N3)cc2)cc1 (stereo unspecified) | 32 µg/mL | 32 (≈ 94.8 µM) | 32 µg/mL | 16 (≈ 47.4 µM) | 16 (≈ 47.4 µM) | 16 (≈ 47.4 µM) | > 64 | > 64 |  |  |  |  |  |  |
| CN(C)C1=NC(c2ccc3cc(OCc4ccccc4)ccc3c2)N=C(N)N1 (stereo unspecified) | 16 µg/mL | 8 (≈ 21.4 µM) | 8 µg/mL | 8 (≈ 21.4 µM) | 8 (≈ 21.4 µM) | 8 (≈ 21.4 µM) | > 64 | > 64 |  |  |  |  |  |  |
| COc1c(N2C[C@@H]3CCCN[C@@H]3C2)c(F)cc2c(=O)c(C(=O)O)cn(C3CC3)c12 [MOXIFLOXACIN] | 4 µg/mL | 1 (≈ 2.49 µM) |  |  |  |  | 0.5 (≈ 1.25 µM) |  |  |  |  |  |  |  |
| CN(C)C1=NC(c2ccc(/C=C/C(=O)c3ccc(F)cc3)cc2)N=C(N)N1 (stereo unspecified) | 32 µg/mL | 32 (≈ 87.6 µM) | 32 µg/mL | 16 (≈ 43.8 µM) | 32 (≈ 87.6 µM) | 32 (≈ 87.6 µM) | > 64 | > 64 |  |  |  |  |  |  |
| Cc1ccc(C(=O)/C=C/c2ccc(C3N=C(N)NC(N(C)C)=N3)cc2)c(C)c1 (stereo unspecified) | 32 µg/mL | 32 (≈ 85.2 µM) | 32 µg/mL | 32 (≈ 85.2 µM) | 32 (≈ 85.2 µM) | 32 (≈ 85.2 µM) | > 64 | > 64 |  |  |  |  |  |  |
| CN(C)C1=NC(c2ccc(OCC(=O)c3ccc(Br)cc3)cc2)N=C(N)N1 (stereo unspecified) | 32 µg/mL | 64 (≈ 149 µM) | 32 µg/mL | 32 (≈ 74.4 µM) | 32 (≈ 74.4 µM) | 64 (≈ 149 µM) | > 64 | > 64 |  |  |  |  |  |  |
| CN(C)C1=NC(c2ccc3cc(OCc4ccccc4Cl)ccc3c2)N=C(N)N1 (stereo unspecified) | 2 µg/mL | 1 (≈ 2.45 µM) | 1 µg/mL | 2 (≈ 4.9 µM) | 1 (≈ 2.45 µM) | 1 (≈ 2.45 µM) | 64 (≈ 157 µM) | 64 (≈ 157 µM) |  |  |  |  |  |  |
| COc1c(N2CCNC(C)C2)c(F)cc2c(=O)c(C(=O)O)cn(C3CC3)c12 (stereo unspecified) [GATIFLOXACIN] | 0.25 µg/mL | 8 (≈ 21.3 µM) | 2 µg/mL | 0.25 (≈ 0.666 µM) | 0.5 (≈ 1.33 µM) | 2 (≈ 5.33 µM) | 1 (≈ 2.66 µM) |  |  |  |  |  |  |  |
| COc1ccccc1C(=O)/C=C/c1ccc(C2N=C(N)NC(N(C)C)=N2)cc1 (stereo unspecified) | 64 µg/mL | 64 (≈ 170 µM) | 64 µg/mL | 64 (≈ 170 µM) | 32 (≈ 84.8 µM) | 64 (≈ 170 µM) | > 64 | > 64 |  |  |  |  |  |  |
| CN(C)C1=NC(c2ccc(/C=C/C(=O)c3ccc(Br)cc3)cc2)N=C(N)N1 (stereo unspecified) | 16 µg/mL | 8 (≈ 18.8 µM) | 8 µg/mL | 16 (≈ 37.5 µM) | 16 (≈ 37.5 µM) | 16 (≈ 37.5 µM) | > 64 | > 64 |  |  |  |  |  |  |
| CN(C)C1=NC(c2ccc(OCC(=O)c3ccccc3)cc2)N=C(N)N1 (stereo unspecified) | > 64 µg/mL | > 64 | > 64 µg/mL | > 64 | > 64 | > 64 | > 64 | > 64 |  |  |  |  |  |  |
| CN(C)C1=NC(c2ccc3cc(OCC(=O)c4ccc(Br)cc4)ccc3c2)N=C(N)N1 (stereo unspecified) | 16.7 µM | 4 (≈ 8.33 µM) | 8.35 µM | 8 (≈ 16.7 µM) | 16 (≈ 33.3 µM) | 8 (≈ 16.7 µM) | 64 (≈ 133 µM) | 64 (≈ 133 µM) | 4.23 |  |  |  |  |  |
| CN(C)C1=NC(c2ccc(/C=C/C(=O)c3ccccc3)cc2)N=C(N)N1 (stereo unspecified) | 32 µg/mL | 32 (≈ 92.1 µM) | 32 µg/mL | 32 (≈ 92.1 µM) | 32 (≈ 92.1 µM) | 64 (≈ 184 µM) | > 64 | > 64 |  |  |  |  |  |  |
| CN(C)C1=NC(c2ccc3cc(OCc4ccc(Cl)cc4)ccc3c2)N=C(N)N1 (stereo unspecified) | 1 µg/mL | 1 (≈ 2.45 µM) | 1 µg/mL | 1 (≈ 2.45 µM) | 1 (≈ 2.45 µM) | 1 (≈ 2.45 µM) | 64 (≈ 157 µM) | 64 (≈ 157 µM) |  |  |  |  |  |  |
| CN(C)C1=NC(c2ccc(OCc3ccccc3)cc2)N=C(N)N1 (stereo unspecified) | 64 µg/mL | 32 (≈ 98.9 µM) | 32 µg/mL | 32 (≈ 98.9 µM) | 32 (≈ 98.9 µM) | 32 (≈ 98.9 µM) | > 64 | > 64 |  |  |  |  |  |  |
| CN(C)C1=NC(c2ccc3cc(OCC(=O)c4ccccc4)ccc3c2)N=C(N)N1 (stereo unspecified) | 32 µg/mL | 32 (≈ 79.7 µM) | 32 µg/mL | 64 (≈ 159 µM) | 32 (≈ 79.7 µM) | 64 (≈ 159 µM) | > 64 | > 64 |  |  |  |  |  |  |
| CN(C)C1=NC(c2ccc3cc(OCc4ccc(Br)cc4)ccc3c2)N=C(N)N1 (stereo unspecified) | 1 µg/mL | 1 (≈ 2.21 µM) | 1 µg/mL | 1 (≈ 2.21 µM) | 1 (≈ 2.21 µM) | 1 (≈ 2.21 µM) | 64 (≈ 141 µM) | 64 (≈ 141 µM) |  |  |  |  |  |  |
| Cc1ccc(C(=O)/C=C/c2ccc(C3N=C(N)NC(N(C)C)=N3)cc2)cc1 (stereo unspecified) | 32 µg/mL | 16 (≈ 44.3 µM) | 16 µg/mL | 16 (≈ 44.3 µM) | 16 (≈ 44.3 µM) | 32 (≈ 88.5 µM) | > 64 | > 64 |  |  |  |  |  |  |
| CN(C)C1=NC(c2ccc(/C=C/C(=O)c3ccc(Cl)cc3Cl)cc2)N=C(N)N1 (stereo unspecified) | 19.3 µM | 8 (≈ 19.2 µM) | 19.3 µM | 4 (≈ 9.61 µM) | 8 (≈ 19.2 µM) | 8 (≈ 19.2 µM) | 64 (≈ 154 µM) | > 64 | 4.35 |  |  |  |  |  |
| CN(C)C1=NC(c2ccc(/C=C/C(=O)c3ccccc3Br)cc2)N=C(N)N1 (stereo unspecified) | 64 µg/mL | 32 (≈ 75.1 µM) | 32 µg/mL | 16 (≈ 37.5 µM) | 32 (≈ 75.1 µM) | 64 (≈ 150 µM) | > 64 | > 64 |  |  |  |  |  |  |
| CN(C)C1=NC(c2ccc3cc(OCc4ccc(Cl)cc4Cl)ccc3c2)N=C(N)N1 (stereo unspecified) | 1.13 µM | 0.5 (≈ 1.13 µM) | 2.27 µM | 1 (≈ 2.26 µM) | 1 (≈ 2.26 µM) | 0.5 (≈ 1.13 µM) | 64 (≈ 145 µM) | 64 (≈ 145 µM) | 4.23 | 8 | 16 | 4 | 4 | 58 |
| OC(Cn1cncn1)(Cn1cncn1)c1ccc(F)cc1F [FLUCONAZOLE] |  |  |  | 1 (≈ 3.27 µM) |  |  |  |  |  |  |  |  |  |  |
| CN(C)C1=NC(c2ccc3cc(OCc4ccccc4F)ccc3c2)N=C(N)N1 (stereo unspecified) | 2 µg/mL | 4 (≈ 10.2 µM) | 2 µg/mL | 4 (≈ 10.2 µM) | 4 (≈ 10.2 µM) | 4 (≈ 10.2 µM) | 64 (≈ 163 µM) | 64 (≈ 163 µM) |  |  |  |  |  |  |
| CN(C)C1=NC(c2ccc(OCc3ccc(F)cc3)cc2)N=C(N)N1 (stereo unspecified) | 64 µg/mL | 64 (≈ 187 µM) | 32 µg/mL | 64 (≈ 187 µM) | 64 (≈ 187 µM) | 64 (≈ 187 µM) | > 64 | > 64 |  |  |  |  |  |  |
| Cc1ccc(COc2ccc3cc(C4N=C(N)NC(N(C)C)=N4)ccc3c2)cc1 (stereo unspecified) | 2 µg/mL | 2 (≈ 5.16 µM) | 2 µg/mL | 2 (≈ 5.16 µM) | 4 (≈ 10.3 µM) | 2 (≈ 5.16 µM) | 64 (≈ 165 µM) | 64 (≈ 165 µM) |  |  |  |  |  |  |

Source: ChEMBL document CHEMBL4219177, “Synthesis and evaluation of the antibacterial activities of aryl substituted dihydrotriazine derivatives” (Bioorg Med Chem Lett, 2018)
